Results published in ChEMBL document CHEMBL3734722, “Structural Elucidation of a Small Molecule Inhibitor of Protein Disulfide Isomerase” (ACS Med Chem Lett, 2015).
Activity calls are given as the source filed them. The calls are words filed in the database; no cut-off is given here.

Tests used:
[1] = tested on: PC-12; experiment: Neuroprotective activity against rat PC12 cells expressing mutant HTT-Q103 assessed as cell viability by alamar blue assay; type: functional, cell-based
Outline: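 PC12 cells stably carrying inducible mutant HTT plasmid (mHTT-Q103); expression induced, causing death within 48 h. Serial-dilution dose–response; after 48 h Alamar blue added and fluorescence read. Data as mean percent of DMSO-treated uninduced cells ± SD; EC50 from curve.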

[2] = Intrinsic clearance in mouse liver microsome at 0.5 microM incubated upto 45 mins by LC-MS/MS analysis; type: ADME; settings: microsomes, 0.75 h
Outline: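 Mouse liver microsome incubation; intrinsic clearance expressed as mL/min/g, with 7-ethoxycoumarin as reference compound.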

[3] = molecular target: Protein disulfide-isomerase (Homo sapiens) (UniProt P07237); experiment: Binding affinity to PDI catalytic domain a (unknown origin) after 1 hrs by intrinsic tryptophan fluorescence assay
Chain of Protein disulfide-isomerase (Homo sapiens) (P07237 18-508 limits assumed): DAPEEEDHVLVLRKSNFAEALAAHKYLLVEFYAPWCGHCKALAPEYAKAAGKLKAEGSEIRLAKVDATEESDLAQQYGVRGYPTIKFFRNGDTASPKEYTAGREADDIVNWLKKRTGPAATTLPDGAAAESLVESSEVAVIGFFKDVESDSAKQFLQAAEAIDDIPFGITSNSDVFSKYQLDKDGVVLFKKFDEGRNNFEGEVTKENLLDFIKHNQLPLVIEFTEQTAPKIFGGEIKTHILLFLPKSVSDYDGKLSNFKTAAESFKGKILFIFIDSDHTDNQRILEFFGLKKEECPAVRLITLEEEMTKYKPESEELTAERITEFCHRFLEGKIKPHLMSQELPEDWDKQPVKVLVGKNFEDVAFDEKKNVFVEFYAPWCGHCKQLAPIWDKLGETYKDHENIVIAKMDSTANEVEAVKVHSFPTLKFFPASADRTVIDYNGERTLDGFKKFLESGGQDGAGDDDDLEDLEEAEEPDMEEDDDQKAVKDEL
Outline: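 PDIa intrinsic Trp fluorescence recorded with varying securinine concentrations; emission spectra taken and intensity at 330 nm normalized; Kd derived from concentration-dependent quenching.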

[4] = tested on: PC-12; experiment: Neuroprotective activity against rat PC12 cells expressing mutant HTT-Q103 assessed as increase in cell viability compound preincubated for 0,1,2,or 3 days in PC12 growth medium followed by cells addition measured after 48 hrs by alamar blue assay; type: functional, cell-based
Outline: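 Compound held at 37 °C for 0, 1, 2 or 3 days in PC12 growth medium, then aliquots added to induced PC12 mHTT-Q103 cells. After 48 h treatment, Alamar blue added and viability quantified by fluorescence plate reader.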

[5] = molecular target: Protein disulfide-isomerase (Homo sapiens) (UniProt P07237); experiment: Irreversible binding affinity to PDI catalytic domain a (unknown origin) at 4.5 mM measured after 100 fold dilution for 2 hrs by intrinsic tryptophan fluorescence assay
Outline: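 Jump-dilution reversibility test: PDIa (1 mM) incubated with ligand at 4.5 mM, complex diluted 100-fold (to 45 μM ligand, 10 μM PDIa) and dialysed, then Trp emission spectra recorded. Phenylarsine oxide, a covalent vicinal-thiol modifier, processed identically as control.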

[6] = Half life in mouse plasma at 1 uM for 120 mins by LC-MS/MS analysis; type: ADME, cell-free
[7] = Plasma protein binding in mouse at 2000 ng/ml for 4 hrs by LC-MS/MS analysis; type: ADME, cell-free; settings: read-out: PPB (converted)

Q: Which Activity [1] does the source give for `CC(C)C1OCCN1CC1COC2(CCCCC2)O1` (stereo not given) here?
A: inactive

Q: Which CLint [2] does the source give for `CCOc1ccc2ccc(=O)oc2c1` [ETHOXYCOUMARIN] here?
A: 24.58 mL/min/g

Q: With `O=C1C=C2C=C[C@H]3C[C@@]2(O1)[C@H]1CCCCN31` as the compound, how does the Activity [3] read?
A: Dose-dependent effect

Q: And the EC50 [1]?
A: 3.3 µM

Q: And the Activity [4]?
A: Active

Q: What about the Activity [5] of the same compound?
A: Active

Q: What about the CLint [2] of the same compound?
A: 8.3 mL/min/g

Q: And the half-life at 1 µM [6]?
A: 1.6 h

Q: And the fraction unbound at 4 h, 2000 ng/ml [7]?
A: 0.51

Q: With `CC(=O)CC(c1ccccc1)c1c(O)c2ccccc2oc1=O` (stereo not given) [WARFARIN] as the compound, how does the fraction unbound at 4 h, 2000 ng/ml [7] read?
A: 0.06
